Source: ChEMBL document CHEMBL1138468, “Potent, brain-penetrant, hydroisoindoline-based human neurokinin-1 receptor antagonists” (J Med Chem, 2009)
One block for each molecule: values may come before it.

Experiments:
[1] = biological target: T1, Substance-P receptor (Homo sapiens, UniProt P25103); experiment: Displacement of [125I]substance P human recombinant NK1 receptor expressed in CHO cells in absence of human serum albumin; assay type: cell-based
Summary of the method: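 Competitive radioligand binding with [125I]substance P on CHO cells stably expressing recombinant hNK1 receptor; IC50 determined without and with 50% human serum.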

[2] = biological target: T1, Substance-P receptor; experiment: Antagonist activity at human NK1 receptor expressed in CHO cells assessed as inhibition of substance P-induced IP1 formation at 100 nM; assay type: functional, cell-based; design: scale not given: the % may be the effect or the level left
Summary of the method: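 CHO cells stably expressing recombinant human NK1 receptor; substance-P-evoked IP-1 formation measured with antagonist present at 100 nM; value given as % of substance P response remaining.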

[3] = test system: Gerbillinae; experiment: Toxicity in iv dosed gerbils brain assessed as inhibition of GR-73632-induced foot tapping after 24 hrs; assay type: organism-based; details: in vivo
[4] = test system: Gerbillinae; experiment: Toxicity in iv dosed gerbils brain assessed as inhibition of GR-73632-induced foot tapping after 1 hr; assay type: organism-based; details: in vivo
[5] = test system: Rhesus monkey; experiment: Ex vivo NK1 receptor occupancy in rhesus monkey brain at plasma level of 390 ng/ml; assay type: functional, Macaca mulatta
[6] = organism: Macaca mulatta; experiment: Ex vivo NK1 receptor occupancy in rhesus brain at plasma level of 31 ng/ml
[7] = biological target: Cytochrome P450 2D6 (Homo sapiens, UniProt P10635); experiment: Inhibition of human CYP2D6; assay type: ADME
[8] = biological target: Cytochrome P450 3A4 (Homo sapiens, UniProt P08684); experiment: Inhibition of human CYP3A4; assay type: ADME
[9] = biological target: T2, Cytochrome P450 2C8 (Homo sapiens, UniProt P10632); experiment: Inhibition of human CYP2C8; assay type: ADME
T2 sequence (P10632 whole entry): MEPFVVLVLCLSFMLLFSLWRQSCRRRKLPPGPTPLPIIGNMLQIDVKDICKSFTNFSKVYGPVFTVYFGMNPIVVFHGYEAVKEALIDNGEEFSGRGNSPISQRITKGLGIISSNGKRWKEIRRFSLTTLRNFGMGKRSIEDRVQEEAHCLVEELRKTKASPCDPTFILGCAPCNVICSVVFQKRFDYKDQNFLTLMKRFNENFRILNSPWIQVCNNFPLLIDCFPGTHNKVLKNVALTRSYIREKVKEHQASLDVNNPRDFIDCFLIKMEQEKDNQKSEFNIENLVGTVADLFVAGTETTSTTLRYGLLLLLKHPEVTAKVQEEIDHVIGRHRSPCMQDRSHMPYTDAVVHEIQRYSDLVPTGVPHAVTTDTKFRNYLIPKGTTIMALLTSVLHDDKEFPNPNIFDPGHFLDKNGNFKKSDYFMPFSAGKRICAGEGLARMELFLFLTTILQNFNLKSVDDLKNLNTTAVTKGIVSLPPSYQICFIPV

[10] = Half life in monkey at 0.5 mg/kg, iv and 1 mg/kg, po; assay type: ADME, organism-based, Macaca mulatta; details: rhesus monkey, in vivo
Summary of the method: (§1)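 Dogs and monkeys dosed at 0.5 mg/kg iv and 1 mg/kg po; plasma sampled to derive clearance, Vdss, half-life, oral bioavailability and dose-normalised oral AUC(0-∞).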

[11] = Bioavailability in rat at 1 mg/kg, iv and 2 mg/kg; assay type: ADME, organism-based; details: in vivo
Summary of the method: (§2)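 Rats dosed at 1 mg/kg iv and 2 mg/kg po; plasma pharmacokinetics (clearance, Vdss, half-life, oral bioavailability) derived.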

[12] = biological target: T3, Cytochrome P450 1A2 (Homo sapiens, UniProt P05177); experiment: Inhibition of human CYP1A2; assay type: ADME
T3 sequence (P05177 whole entry): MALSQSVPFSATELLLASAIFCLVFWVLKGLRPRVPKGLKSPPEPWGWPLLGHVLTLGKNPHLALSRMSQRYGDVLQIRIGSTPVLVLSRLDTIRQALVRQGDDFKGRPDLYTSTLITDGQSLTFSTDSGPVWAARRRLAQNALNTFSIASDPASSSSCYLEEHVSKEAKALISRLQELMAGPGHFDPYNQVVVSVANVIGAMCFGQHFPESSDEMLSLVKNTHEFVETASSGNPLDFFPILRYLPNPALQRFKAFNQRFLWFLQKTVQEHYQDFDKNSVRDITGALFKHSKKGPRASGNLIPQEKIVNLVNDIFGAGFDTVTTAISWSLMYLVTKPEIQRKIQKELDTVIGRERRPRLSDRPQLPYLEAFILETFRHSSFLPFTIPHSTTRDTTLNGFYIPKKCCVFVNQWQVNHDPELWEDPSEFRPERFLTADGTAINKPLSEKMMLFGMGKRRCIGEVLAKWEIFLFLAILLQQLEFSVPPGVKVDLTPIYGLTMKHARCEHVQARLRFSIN

[13] = test system: Rhesus monkey; experiment: Ex vivo NK1 receptor occupancy in rhesus monkey brain at plasma level of 5 ng/ml; assay type: functional, Macaca mulatta
Summary of the method: (§3)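 Rhesus PET with [18F]SPARQ: striatal binding compared before and during steady-state plasma drug level, achieved by iv bolus plus matched constant iv infusion continued through imaging; occupancy vs plasma concentration fit to three-parameter Hill equation.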

[14] = Half life in dog at 0.5 mg/kg, iv and 1 mg/kg, po; assay type: ADME, organism-based, Canis lupus familiaris; details: in vivo; summary of the method: as §1
[15] = Bioavailability in monkey at 0.5 mg/kg, iv and 1 mg/kg, po; assay type: ADME, organism-based, Macaca mulatta; details: rhesus monkey, in vivo; summary of the method: as §1
[16] = Volume of distribution at steady state in rat at 1 mg/kg, iv and 2 mg/kg, po; assay type: ADME, organism-based; details: in vivo, read-out: Vdss; summary of the method: as §2
[17] = Plasma clearance in dog at 0.5 mg/kg, iv and 1 mg/kg, po; assay type: ADME, organism-based, Canis lupus familiaris; summary of the method: as §1
[18] = biological target: Cytochrome P450 2C9 (Homo sapiens, UniProt P11712); experiment: Inhibition of human CYP2C9; assay type: ADME
[19] = Plasma clearance in monkey at 0.5 mg/kg, iv and 1 mg/kg, po; assay type: ADME, organism-based, Macaca mulatta; details: rhesus monkey; summary of the method: as §1
[20] = Plasma clearance in rat at 1 mg/kg, iv and 2 mg/kg, po; assay type: ADME, organism-based; summary of the method: as §2
[21] = Bioavailability in dog at 0.5 mg/kg, iv and 1 mg/kg, po; assay type: ADME, organism-based, Canis lupus familiaris; details: in vivo; summary of the method: as §1
[22] = test system: Gerbillinae; experiment: in iv dosed gerbils plasma assessed as inhibition of GR-73632-induced foot tapping after 24 hrs
[23] = biological target: T4, Substance-K receptor (Homo sapiens, UniProt P21452); experiment: Binding affinity to human NK2 receptor
T4 sequence (P21452 whole entry): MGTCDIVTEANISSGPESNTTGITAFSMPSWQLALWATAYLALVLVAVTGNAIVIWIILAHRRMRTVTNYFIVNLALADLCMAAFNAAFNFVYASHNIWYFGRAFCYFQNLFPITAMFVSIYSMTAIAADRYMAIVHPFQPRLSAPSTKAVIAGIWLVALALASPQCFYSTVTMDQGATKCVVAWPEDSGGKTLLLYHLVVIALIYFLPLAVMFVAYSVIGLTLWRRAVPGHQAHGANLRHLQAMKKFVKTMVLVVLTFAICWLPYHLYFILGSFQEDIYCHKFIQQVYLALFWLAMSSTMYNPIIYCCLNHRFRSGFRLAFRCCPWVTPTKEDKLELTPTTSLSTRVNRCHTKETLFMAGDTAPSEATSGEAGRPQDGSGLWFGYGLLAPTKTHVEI

[24] = biological target: T5, Neuromedin-K receptor (Homo sapiens, UniProt P29371); experiment: Binding affinity to human NK3 receptor
T5 sequence (P29371 whole entry): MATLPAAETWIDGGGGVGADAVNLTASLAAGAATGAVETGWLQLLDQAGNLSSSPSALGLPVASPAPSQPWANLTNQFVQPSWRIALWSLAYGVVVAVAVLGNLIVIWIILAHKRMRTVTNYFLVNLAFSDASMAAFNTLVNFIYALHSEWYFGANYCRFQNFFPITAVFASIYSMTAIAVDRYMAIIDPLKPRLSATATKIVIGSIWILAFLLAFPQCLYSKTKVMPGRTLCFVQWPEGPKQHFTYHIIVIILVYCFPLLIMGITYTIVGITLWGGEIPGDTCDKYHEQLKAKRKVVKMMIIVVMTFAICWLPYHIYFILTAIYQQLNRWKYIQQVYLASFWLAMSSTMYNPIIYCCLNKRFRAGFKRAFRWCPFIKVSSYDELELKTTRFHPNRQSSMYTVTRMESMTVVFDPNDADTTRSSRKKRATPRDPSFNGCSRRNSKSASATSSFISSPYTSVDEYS

[25] = Volume of distribution at steady state in dog at 0.5 mg/kg, iv and 1 mg/kg, po; assay type: ADME, organism-based, Canis lupus familiaris; details: in vivo, read-out: Vdss; summary of the method: as §1
[26] = Volume of distribution at steady state in monkey at 0.5 mg/kg, iv and 1 mg/kg, po; assay type: ADME, organism-based, Macaca mulatta; details: rhesus monkey, in vivo, read-out: Vdss; summary of the method: as §1
[27] = test system: Gerbillinae; experiment: Toxicity in iv dosed gerbils plasma assessed as inhibition of GR-73632-induced foot tapping after 1 hr; assay type: organism-based
[28] = test system: Rhesus monkey; experiment: Ex vivo NK1 receptor occupancy in rhesus monkey brain at plasma level of 37 ng/ml; assay type: functional, Macaca mulatta; summary of the method: as §3
[29] = Half life in rat at 1 mg/kg, iv and 2 mg/kg, po; assay type: ADME, organism-based; details: in vivo; summary of the method: as §2
[30] = biological target: Cytochrome P450 2C19 (Homo sapiens, UniProt P33261); experiment: Inhibition of human CYP2C19; assay type: ADME
Chain of Cytochrome P450 2C19 (P33261 whole entry): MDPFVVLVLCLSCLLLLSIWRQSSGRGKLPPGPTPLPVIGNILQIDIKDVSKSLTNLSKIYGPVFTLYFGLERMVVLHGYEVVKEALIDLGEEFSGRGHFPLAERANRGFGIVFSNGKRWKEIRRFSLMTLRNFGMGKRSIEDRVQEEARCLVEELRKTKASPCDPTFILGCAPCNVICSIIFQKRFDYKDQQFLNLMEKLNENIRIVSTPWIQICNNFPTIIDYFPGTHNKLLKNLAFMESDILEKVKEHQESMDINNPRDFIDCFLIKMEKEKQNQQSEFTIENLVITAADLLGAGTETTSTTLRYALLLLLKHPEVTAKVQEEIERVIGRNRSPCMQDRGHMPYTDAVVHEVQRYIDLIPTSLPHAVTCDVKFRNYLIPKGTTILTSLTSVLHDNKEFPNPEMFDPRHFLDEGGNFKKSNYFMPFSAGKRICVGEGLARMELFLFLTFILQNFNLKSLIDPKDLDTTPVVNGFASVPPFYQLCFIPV

T1 sequence (P25103 whole entry): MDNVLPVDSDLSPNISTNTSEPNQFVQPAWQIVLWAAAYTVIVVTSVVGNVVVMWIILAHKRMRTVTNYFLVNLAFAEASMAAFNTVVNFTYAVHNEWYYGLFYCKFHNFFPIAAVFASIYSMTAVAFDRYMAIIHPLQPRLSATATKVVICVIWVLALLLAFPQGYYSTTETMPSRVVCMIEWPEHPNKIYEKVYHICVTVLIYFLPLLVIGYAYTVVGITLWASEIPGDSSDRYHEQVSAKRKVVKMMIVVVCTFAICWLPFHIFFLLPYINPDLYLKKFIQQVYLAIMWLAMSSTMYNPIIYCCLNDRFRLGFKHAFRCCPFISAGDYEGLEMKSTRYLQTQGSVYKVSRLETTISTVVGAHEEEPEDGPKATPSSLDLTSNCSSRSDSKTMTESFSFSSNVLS
Chain of Cytochrome P450 2D6 (P10635 whole entry): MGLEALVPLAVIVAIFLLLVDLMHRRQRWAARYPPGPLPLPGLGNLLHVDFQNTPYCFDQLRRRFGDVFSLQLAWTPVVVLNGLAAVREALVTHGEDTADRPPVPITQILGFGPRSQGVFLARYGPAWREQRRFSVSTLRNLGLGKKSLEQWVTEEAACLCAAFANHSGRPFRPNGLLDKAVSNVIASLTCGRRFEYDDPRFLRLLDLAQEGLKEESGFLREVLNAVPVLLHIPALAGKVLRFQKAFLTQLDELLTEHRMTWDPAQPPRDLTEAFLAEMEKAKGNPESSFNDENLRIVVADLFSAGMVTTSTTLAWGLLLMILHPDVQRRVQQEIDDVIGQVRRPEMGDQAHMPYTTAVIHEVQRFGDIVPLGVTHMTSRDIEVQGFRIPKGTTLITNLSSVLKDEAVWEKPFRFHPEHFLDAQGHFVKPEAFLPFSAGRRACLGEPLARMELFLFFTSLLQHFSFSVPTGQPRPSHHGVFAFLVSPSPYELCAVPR
Chain of Cytochrome P450 2C9 (P11712 whole entry): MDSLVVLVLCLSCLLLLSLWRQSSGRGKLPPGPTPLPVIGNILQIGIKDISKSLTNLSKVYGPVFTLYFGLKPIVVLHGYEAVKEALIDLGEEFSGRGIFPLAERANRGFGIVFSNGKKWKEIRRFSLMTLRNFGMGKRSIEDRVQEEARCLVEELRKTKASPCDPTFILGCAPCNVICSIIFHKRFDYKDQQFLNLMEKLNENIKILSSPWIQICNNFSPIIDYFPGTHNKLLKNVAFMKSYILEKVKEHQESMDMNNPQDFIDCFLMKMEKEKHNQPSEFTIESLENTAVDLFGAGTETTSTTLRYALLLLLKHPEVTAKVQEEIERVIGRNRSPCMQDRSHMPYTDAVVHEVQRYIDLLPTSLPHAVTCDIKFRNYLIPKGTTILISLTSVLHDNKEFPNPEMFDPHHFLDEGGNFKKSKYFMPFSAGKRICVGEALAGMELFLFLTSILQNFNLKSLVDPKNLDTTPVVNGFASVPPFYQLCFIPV
Chain of Cytochrome P450 3A4 (P08684 whole entry): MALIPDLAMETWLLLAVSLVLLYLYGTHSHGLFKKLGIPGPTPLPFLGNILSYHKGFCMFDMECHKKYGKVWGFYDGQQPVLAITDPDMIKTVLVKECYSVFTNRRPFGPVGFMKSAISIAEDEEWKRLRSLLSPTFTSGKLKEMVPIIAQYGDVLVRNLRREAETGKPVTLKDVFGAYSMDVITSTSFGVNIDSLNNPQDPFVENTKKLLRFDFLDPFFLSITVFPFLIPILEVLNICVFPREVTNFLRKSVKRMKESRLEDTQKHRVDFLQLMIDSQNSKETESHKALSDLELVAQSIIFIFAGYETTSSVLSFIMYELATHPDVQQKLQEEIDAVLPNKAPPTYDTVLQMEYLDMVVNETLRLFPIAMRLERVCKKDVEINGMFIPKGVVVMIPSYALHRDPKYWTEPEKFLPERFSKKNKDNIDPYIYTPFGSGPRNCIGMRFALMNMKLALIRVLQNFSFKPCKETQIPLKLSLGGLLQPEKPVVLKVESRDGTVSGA

IC50 [1]: 0.525 nM
Activity [2]: 79%
Compound: C[C@@H](O[C@H]1CC[C@@H]2CN(c3cnccn3)C[C@H]2[C@@H]1c1ccc(F)cc1)c1cc(C(F)(F)F)cc(C(F)(F)F)c1

IC50 [1]: 0.1 nM
Activity [2]: 9%
Compound: CC1=C(N2C[C@H]3CC[C@H](O[C@H](C)c4cc(C(F)(F)F)cc(C(F)(F)F)c4)[C@@H](c4ccc(F)cc4)[C@@H]3C2)CCC1=O
ID50 [3]: 0.2 mg/kg
ID50 [4]: 0.13 mg/kg

IC50 [1]: 0.15 nM
Activity [2]: 44%
Compound: C[C@@H](O[C@H]1CC[C@@H]2CNC[C@H]2[C@@H]1c1ccc(F)cc1)c1cc(C(F)(F)F)cc(C(F)(F)F)c1

Compound: C[C@@H](O[C@H]1CN(C2=CC(=O)CC2)C[C@@H]1c1ccc(F)cc1)c1cc(C(F)(F)F)cc(C(F)(F)F)c1
Activity [5]: >=90%
Activity [6]: 50%

IC50 [1]: 0.255 nM
Activity [2]: 54%
Compound: C[C@@H](O[C@H]1CC[C@@H]2CN(C)C[C@H]2[C@@H]1c1ccc(F)cc1)c1cc(C(F)(F)F)cc(C(F)(F)F)c1

IC50 [1]: 0.11 nM
Activity [2]: 40%
Compound: CC(=O)N1C[C@H]2CC[C@H](O[C@H](C)c3cc(C(F)(F)F)cc(C(F)(F)F)c3)[C@@H](c3ccc(F)cc3)[C@@H]2C1

IC50 [1]: 0.09 nM
Activity [2]: 58%
Compound: CNC(=O)N1C[C@H]2CC[C@H](O[C@H](C)c3cc(C(F)(F)F)cc(C(F)(F)F)c3)[C@@H](c3ccc(F)cc3)[C@@H]2C1

IC50 [1]: 0.13 nM
Activity [2]: 4%
Compound: C[C@@H](O[C@H]1CC[C@@H]2CN(C3=CC(=O)CCC3)C[C@H]2[C@@H]1c1ccc(F)cc1)c1cc(C(F)(F)F)cc(C(F)(F)F)c1
ID50 [3]: 0.3 mg/kg
ID50 [4]: 0.18 mg/kg

IC50 [7]: 35 µM
IC50 [8]: 39 µM
IC50 [9]: 58 µM
half-life [10]: 1440 min
bioavailability [11]: 40%
IC50 [12]: > 100 µM
half-life [14]: 1860 min
bioavailability [15]: 69%
Vd [16]: 1.5 L/kg
clearance [17]: 0.7 mL/min/kg
IC50 [18]: 30 µM
clearance [19]: 1 mL/min/kg
clearance [20]: 0.7 mL/min/kg
bioavailability [21]: 71%
IC50 [22]: 6 nM
IC50 [1]: 0.06 nM
Ki [23]: 2400 nM
Ki [24]: 2400 nM
Vd [25]: 2 L/kg
Vd [26]: 2 L/kg
Activity [2]: 5%
half-life [29]: 1440 min
IC50 [30]: 29 µM
Compound: C[C@@H](O[C@H]1CC[C@@H]2CN(C3=CC(=O)CC3)C[C@H]2[C@@H]1c1ccc(F)cc1)c1cc(C(F)(F)F)cc(C(F)(F)F)c1 [SERLOPITANT]
Activity [13]: 50%
ID50 [3]: 0.46 mg/kg
ID50 [4]: 0.08 mg/kg
IC50 [27]: 6.5 nM
Activity [28]: 90%
